Data as given in ChEMBL document CHEMBL2034825, “Chemical syntheses and in vitro antibacterial activity of two desferrioxamine B-ciprofloxacin conjugates with potential esterase and phosphatase triggered drug release linkers” (2012).
Converted amounts (≈) assume the structure as drawn.

What was measured:
Bacillus subtilis [1] = experiment: Antibacterial activity against Bacillus subtilis ATCC 6633 at 50 uL of 0.2 mM solution of compound dissolved in 1:9 DMSO/MeOH measured after 24 hrs by agar well diffusion method; format: functional
Outline: (§1)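 Agar well diffusion. 50 µL of a 0.2 mM solution in 1:9 DMSO/MeOH was filled into 9 mm wells in nutrient agar or Mueller Hinton II agar. Plates were incubated 24 h at 37 °C before inhibition zones were read. Zones were scored as partially clear (p, colonies in zone) or unclear (P, many colonies in zone).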

Staphylococcus aureus [2] = experiment: Antibacterial activity against Staphylococcus aureus SG 511 at 50 uL of 0.2 mM solution of compound dissolved in 1:9 DMSO/MeOH measured after 24 hrs by agar well diffusion method; format: functional; outline: as §1
Micrococcus luteus [3] = experiment: Antibacterial activity against Micrococcus luteus ATCC 10240 at 50 uL of 0.2 mM solution of compound dissolved in 1:9 DMSO/MeOH measured after 24 hrs by agar well diffusion method; format: functional; outline: as §1
Pseudomonas aeruginosa [4] = experiment: Antibacterial activity against wild type Pseudomonas aeruginosa K799 at 50 uL of 0.2 mM solution of compound dissolved in 1:9 DMSO/MeOH measured after 24 hrs by agar well diffusion method; format: functional; outline: as §1
Escherichia coli [5] = experiment: Antibacterial activity against Escherichia coli X580 at 50 uL of 0.2 mM solution of compound dissolved in 1:9 DMSO/MeOH measured after 24 hrs by agar well diffusion method; format: functional; outline: as §1
Pseudomonas aeruginosa [6] = experiment: Antibacterial activity against Pseudomonas aeruginosa K799/61 assessed as unclear inhibition zone at 50 uL of 0.2 mM solution of compound dissolved in 1:9 DMSO/MeOH measured after 24 hrs by agar well diffusion method; format: functional; outline: as §1
Escherichia coli [7] = experiment: Antibacterial activity against Escherichia coli X580 assessed as partially clear inhibition zone at 50 uL of 0.2 mM solution of compound dissolved in 1:9 DMSO/MeOH measured after 24 hrs by agar well diffusion method; format: functional; outline: as §1
Enterococcus faecium = experiment: Antibacterial activity against Enterococcus faecium NCTC 7171 by broth microdilution method; format: functional
Outline: (§2)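 MIC90 (µM) by broth microdilution in Mueller-Hinton broth No.2 (MHII) following CLSI guidelines. End point read visually. Each compound tested in triplicate.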

Klebsiella pneumoniae = experiment: Antibacterial activity against Klebsiella pneumoniae ATCC 700603 by broth microdilution method; format: functional; outline: as §2
Acinetobacter baumannii = experiment: Antibacterial activity against Acinetobacter baumannii ATCC 17961 by broth microdilution method; format: functional; outline: as §2
Pseudomonas aeruginosa [8] = experiment: Antibacterial activity against Pseudomonas aeruginosa ATCC 27853 by broth microdilution method; format: functional; outline: as §2
Klebsiella aerogenes = experiment: Antibacterial activity against Enterobacter aerogenes ATCC 35029 by broth microdilution method; format: functional; outline: as §2
Escherichia coli [9] = experiment: Antibacterial activity against Escherichia coli ATCC 25922 by broth microdilution method; format: functional; outline: as §2
Micrococcus luteus [10] = experiment: Antibacterial activity against Micrococcus luteus ATCC 10240 assessed as unclear inhibition zone at 5 ug/mL after 24 hrs by agar well diffusion method; format: functional; settings: ATCC 10240, 24 h, read-out: DIZ
Outline: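 Agar well diffusion with ciprofloxacin dissolved in H2O, tested at 5, 1.66 or […]. Solution was loaded into 9 mm wells in nutrient agar or Mueller Hinton II agar. Inhibition zones were read after 24 h at 37 °C. A zone was scored as P when unclear, with many colonies inside.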

Escherichia coli [11] = experiment: Antibacterial activity against Escherichia coli X580 at 0.33 ug/mL after 24 hrs by agar well diffusion method; settings: X580, 24 h, read-out: DIZ
Bacillus subtilis [12] = experiment: microbe, parasite or virus in culture; settings: ATCC 6633, 24 h, read-out: DIZ
Staphylococcus aureus [13] = experiment: microbe, parasite or virus in culture; settings: SG 511, 24 h, read-out: DIZ
Pseudomonas aeruginosa [14] = experiment: microbe, parasite or virus in culture; settings: K799, 24 h, read-out: DIZ
Pseudomonas aeruginosa [15] = experiment: microbe, parasite or virus in culture; settings: K799/61, 24 h, read-out: DIZ
Pseudomonas aeruginosa [16] = experiment: microbe, parasite or virus in culture; settings: K799/61, 24 h, read-out: DIZ; remark: listed apart in the source
Pseudomonas aeruginosa [17] = experiment: Antibacterial activity against Pseudomonas aeruginosa K799/61 at 50 uL of 0.2 mM solution of compound dissolved in 1:9 DMSO/MeOH measured after 24 hrs by agar well diffusion method; format: functional; outline: as §1
Staphylococcus aureus [18] = experiment: Antibacterial activity against Staphylococcus aureus ATCC 29213 by broth microdilution method; format: functional; outline: as §2
Pseudomonas aeruginosa [19] = experiment: Antibacterial activity against Pseudomonas aeruginosa K799/61 assessed as partially clear inhibition zone at 50 uL of 0.2 mM solution of compound dissolved in 1:9 DMSO/MeOH measured after 24 hrs by agar well diffusion method; format: functional; outline: as §1

Row | SMILES | diameter of the inhibition zone (DIZ) (Bacillus subtilis [1]) [mm] | diameter of the inhibition zone (DIZ) (Staphylococcus aureus [2]) [mm] | diameter of the inhibition zone (DIZ) (Micrococcus luteus [3]) [mm] | diameter of the inhibition zone (DIZ) (Pseudomonas aeruginosa [4]) [mm] | diameter of the inhibition zone (DIZ) (Escherichia coli [5]) [mm] | MIC90 (Enterococcus faecium) [µM] | MIC90 (Klebsiella pneumoniae) [µM] | MIC90 (Acinetobacter baumannii) [µM] | MIC90 (Pseudomonas aeruginosa [8]) [µM] | MIC90 (Klebsiella aerogenes) [µM] | MIC90 (Escherichia coli [9]) [µM] | diameter of the inhibition zone (DIZ) (Pseudomonas aeruginosa [17]) [mm] | also measured
1 | CC(=O)N(O)CCCCCNC(=O)CCC(=O)N(O)CCCCCNC(=O)CCC(=O)N(O)CCCCCNC(=O)CCC(=O)N1CCN(c2cc3c(cc2F)c(=O)c(C(=O)O)cn3C2CC2)CC1 | 21 | 18 | 0 | 0 | 30 |  |  |  |  |  |  |  | diameter of the inhibition zone (DIZ) (Pseudomonas aeruginosa [6]): 26 mm; diameter of the inhibition zone (DIZ) (Escherichia coli [7]): 33 mm
2 | O=C(O)c1cn(C2CC2)c2cc(N3CCNCC3)c(F)cc2c1=O [CIPROFLOXACIN] |  |  |  |  |  | 8 (≈ 2.65 µg/mL) | 0.25 (≈ 0.0828 µg/mL) | 0.25 (≈ 0.0828 µg/mL) | 0.25 (≈ 0.0828 µg/mL) | < 0.015 | < 0.015 |  | zone of inhibition at 5 µg/mL (Micrococcus luteus [10]): 12 mm; zone of inhibition at 0.33 µg/mL (Escherichia coli [11]): 31 mm; zone of inhibition at 1.66 µg/mL (Bacillus subtilis [12]): 28 mm; zone of inhibition at 5 µg/mL (Staphylococcus aureus [13]): 28 mm; zone of inhibition at 1.66 µg/mL (Pseudomonas aeruginosa [14]): 21 mm; zone of inhibition at 1.66 µg/mL (Pseudomonas aeruginosa [15]): 24 mm; zone of inhibition at 1.66 µg/mL (Pseudomonas aeruginosa [16]): 32 mm
3 | CC(=O)N(O)CCCCCNC(=O)CCC(=O)N(O)CCCCCNC(=O)CCC(=O)N(O)CCCCCNC(=O)CCC(=O)Oc1cc(C)cc(C)c1C(C)(C)CC(=O)N1CCN(c2cc3c(cc2F)c(=O)c(C(=O)O)cn3C2CC2)CC1 | 26 | 16 | 0 | 26 | 29 | > 128 | 16 (≈ 18.9 µg/mL) | 8 (≈ 9.43 µg/mL) | 8 (≈ 9.43 µg/mL) | 1 (≈ 1.18 µg/mL) | 1 (≈ 1.18 µg/mL) | 27 | MIC90 (Staphylococcus aureus [18]): 32 µM (≈ 37.7 µg/mL); diameter of the inhibition zone (DIZ) (Pseudomonas aeruginosa [19]): 37 mm
4 | CC(=O)N(O)CCCCCNC(=O)CCC(=O)N(O)CCCCCNC(=O)CCC(=O)N(O)CCCCCNC(=O)CCC(=O)Oc1c(C)cc(OP(=O)(O)O)c(C(C)(C)CC(=O)N2CCN(c3cc4c(cc3F)c(=O)c(C(=O)O)cn4C3CC3)CC2)c1C | 0 | 0 | 0 | 0 | 21 |  |  |  |  |  |  | 0 | 
